Screening data: PubChem, several laboratories
This is a sample that favours compounds with a hit; in the whole collection about 1.6% have one here.
PfG6PD inh – PfG6PD (Plasmodium falciparum) enzyme inhibition; PfGluPho enzyme, NADPH resazurin-diaphorase fluorescence; inhibition, % at 20 µM; hit rate 0.78% among 350,000; AID 504690;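 active means inhibition reaching at least a set limit at 20 µM in the primary screen, cut at about 59% in these data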;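 further: 0% = DMSO wells with substrate and 100% = DMSO wells lacking glucose-6-phosphate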
PKA-R1A activ – activators of PKA-R1A complex. P00514+P68181. PKA-R1A dissociation, Cy5-IP20 fluorescence polarization; scaled: DMSO 0%, 113 µM cGMP 100%. activation, % at 11.4 µM. hit rate 0.083% among 340,000. AID 504707;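 active means percent activation above the mean of all tested compounds plus 3 SD, cut at about 19% in these data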;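 further: higher means more PKAc released from R1A so a rise in polarization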
HKDC1 inh – blocks human hexokinase HKDC1 activity; Q2TB90; recombinant HKDC1, G6PDH/diaphorase resazurin coupled fluorescence; inhibition, % at 20 µM; hit rate 0.16% among 340,000;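 active means inhibition above about 35% when tested at 20 µM, limit read from the data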;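 further: plate controls were DMSO wells with enzyme for no effect and DMSO wells lacking enzyme for full effect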
Target sequence (Q2TB90 whole entry, looked up): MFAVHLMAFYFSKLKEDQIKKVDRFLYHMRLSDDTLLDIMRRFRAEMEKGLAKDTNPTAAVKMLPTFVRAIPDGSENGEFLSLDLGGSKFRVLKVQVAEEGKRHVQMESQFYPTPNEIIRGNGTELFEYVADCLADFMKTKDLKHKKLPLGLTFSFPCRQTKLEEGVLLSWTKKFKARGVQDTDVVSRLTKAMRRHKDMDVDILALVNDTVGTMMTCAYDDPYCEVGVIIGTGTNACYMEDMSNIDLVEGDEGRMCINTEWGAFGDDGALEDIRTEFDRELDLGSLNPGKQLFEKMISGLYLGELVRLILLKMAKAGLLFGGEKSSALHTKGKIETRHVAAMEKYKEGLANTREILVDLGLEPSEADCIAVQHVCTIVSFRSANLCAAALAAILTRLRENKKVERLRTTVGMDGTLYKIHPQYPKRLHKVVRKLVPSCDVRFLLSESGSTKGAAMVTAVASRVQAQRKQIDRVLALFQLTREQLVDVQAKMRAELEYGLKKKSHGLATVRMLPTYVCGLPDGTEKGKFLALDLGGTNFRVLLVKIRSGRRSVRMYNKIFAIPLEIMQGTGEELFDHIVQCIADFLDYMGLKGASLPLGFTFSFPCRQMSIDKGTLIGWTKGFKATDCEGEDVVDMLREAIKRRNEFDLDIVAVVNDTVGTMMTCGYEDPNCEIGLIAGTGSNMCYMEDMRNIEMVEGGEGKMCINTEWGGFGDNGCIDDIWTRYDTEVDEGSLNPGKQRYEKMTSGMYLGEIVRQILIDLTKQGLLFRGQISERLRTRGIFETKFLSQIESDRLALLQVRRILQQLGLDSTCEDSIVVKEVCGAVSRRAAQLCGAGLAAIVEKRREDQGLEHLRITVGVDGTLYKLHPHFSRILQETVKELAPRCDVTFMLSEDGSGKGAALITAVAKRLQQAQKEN
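Test system: Recombinant HKDC1 (HK5) hexokinase enzyme, produced in-house | Input: HKDC1 at 5 µg/mL | Buffer or medium: Tris pH 8.0 buffer with MgCl2, Tween-20, BSA, BME | Schedule: 90 min reaction incubation at room temperature, dark | Technique: Resazurin-to-resorufin fluorescence via G6PDH and diaphorase coupling, 525/613 nm | Controls: DMSO wells with and without enzyme mix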
PKA-R2B activ – PKA-R2B complex activation | P22694+P31323 | AID 504700 | activation, % at 11.4 µM | hit rate 0.079% among 340,000 | PKA-R2B holoenzyme dissociation, Cy5-IP20 fluorescence polarization; R2B truncated from residue 108, S112A mutant; 0% DMSO only, 100% 113 µM cGMP;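 active means activation above a cutoff set at the mean over all compounds plus 3 SD, cut at about 18% in these data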;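 further: higher means more holoenzyme dissociation and a rise in polarization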
ATG4B inhibitor – inhibitors of human ATG4B cysteine protease; ATG4B cleavage of LC3-PLA2, NBD-HPC fluorescence, 1 h; hit rate 0.51% among 340,000; Q9Y4P1; inhibition, % at 8.33 µM; in the data active means inhibition above about 40%
T cell HTS – modulates CD8 T cell binding to vesicles | 2C CD8+ T cell-vesicle binding, flow cytometry; hits give low values | response (vesicle binding), % at 7 µM | hit rate 0.068% among 330,000 | AID 2052;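 active means response, share of CD8 T cells binding vesicles, and their 90th percentile fluorescence all below set limits, cut at about 80% in these data, passing the limit was not always enough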;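 further: values below 100% mean blocked vesicle binding to the CD8+ T cells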
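Read-out – percent CD8+ FL2 mean versus row control · System – murine 2C transgenic CD8+ T lymphocytes · Times – 1.5 h cell–vesicle binding at 37 °C, then 20 min icy labelling · Control set – naked vesicles low, QL9 vesicles with vehicle high · Detection – cytometric PE anti-B7-1 and Alexa647 anti-CD8 signals after 1% paraformaldehyde fixation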
PfG6PD confirm – confirmation of Plasmodium falciparum G6PD inhibitors; shares compounds with PfG6PD inh; inhibition, % at 20 µM; recombinant PfGluPho, NADPH-diaphorase-resazurin fluorescence; hit rate 34% among 2,400;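 active means inhibition of at least 50% at 20 µM in any single replicate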;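 further: 0% = DMSO with substrate and 100% = DMSO lacking glucose-6-phosphate substrate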
Diaph ctr 10uM – inhibits diaphorase or oxidizes, flagging false PfG6PD hits | shares compounds with PfG6PD inh | diaphorase-coupled resazurin reduction, fluorescence, NADPH 10 uM | inhibition, % at 20 µM | hit rate 39% among 820 | AID 504862;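 active means average inhibition reaching 50% or more with the compound at 20 µM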;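 further: resorufin red fluorescence formed as diaphorase reduces resazurin using NADPH; 0% = DMSO with enzyme and 100% = DMSO without enzyme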
Diaphorase 30uM – diaphorase inhibition or oxidation at 30 uM NADPH | shares compounds with PfG6PD inh | Diaphorase/resazurin coupled assay, resorufin fluorescence | inhibition, % at 20 µM | hit rate 29% among 820 | AID 504863;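 active means inhibition averaging 50% or more, tested at 20 µM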;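 further: 0% = DMSO with enzyme and 100% = DMSO wells lacking diaphorase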
Numbers without * were called inactive; x = not tested or not shown.

SMILES	PfG6PD inh	PKA-R1A activ	HKDC1 inh	PKA-R2B activ	ATG4B inhibitor	T cell HTS	PfG6PD confirm	others
CC(C)c1nnc(NC(=O)c2ccc3c(c2)OCO3)s1	73.0*	5.7	4.5	-5.9	-0.7	299.1	19.9
COc1cccc(NC(=O)c2ccc3c(c2)N(C)CCS3)c1	94.2*	-15.3	-0.7	-1.4	-6.3	340.2	26.5
COc1cccc(-c2ncc3ccccc3c2COC(=O)c2ccc(C(C)(C)C)cc2)c1	18.6	-6.9	3.2	-6.6	-2.4	244.6	x
COc1ccc(-c2cn3cc(C)ccc3n2)cc1F	107.0*	6.3	-4.5	-4.5	0.9	373.5	73.0*	Diaph ctr 10uM=64.4*;Diaphorase 30uM=54.1*
Cc1nc([N+](=O)[O-])c(Br)n1CC(=O)c1ccc(Cl)cc1	4.9	-5.4	21.6	3.3	7.5	744.0	x
CC1=Nn2c(nnc2-c2n[nH]c3c2CCC3)SC1	-1.4	-2.1	-1.2	6.2	-10.1	310.2	x
Cc1ccc2nc3c(cc(S(=O)(=O)c4ccccc4)c(=N)n3C3CCCC3)c(=O)n2c1	69.3*	-9.1	2.1	-2.0	-2.3	x	34.2
CN1CCc2c(sc3c2c(=O)n(-c2ccccc2)c2nnc(SCc4ccccc4)n32)C1	60.2*	-5.9	8.1	-8.2	-15.2	411.0	44.9
CCOc1ccc(S(=O)(=O)N(CC(=O)NCc2cccnc2)c2ccc(F)cc2)cc1	-1.9	-11.5	-4.9	-12.6	2.2	373.4	x
Cc1ccc(CNC(=O)c2ccc(OCC(C)C)cc2)n1C	-0.5	-6.0	0.5	3.3	-6.2	184.6	x
CCOC(=O)c1ccc(N=C2SC(C(=O)NC)CC(=O)N2Cc2ccc(F)cc2)cc1 (stereo not drawn)	5.1	-12.0	-6.7	-3.9	1.4	264.8	x
CC(=O)c1ccc(N2CCN(C(=O)C3CCN(S(=O)(=O)c4cccs4)CC3)CC2)cc1	-10.8	-3.2	-4.3	0.1	-7.4	203.1	x
O=C(CSc1ccccn1)Nc1nonc1[N+](=O)[O-]	111.8*	0.4	13.4	-6.6	-2.6	323.3	109.7*	Diaph ctr 10uM=87.4*;Diaphorase 30uM=90.9*
Cc1ccsc1/C=N\NC(=O)CC(=O)NCc1ccccc1	86.2*	5.9	8.0	-2.2	-2.3	192.9	72.8*	Diaph ctr 10uM=60.8*;Diaphorase 30uM=40.9
CCN(CC)C(=O)CSc1nc(-c2cccs2)cc(-c2cccs2)c1C#N	70.0*	4.5	3.9	0.1	20.8	334.5	14.6
CC(=O)Nc1cc(OC(C)=O)c2nonc2c1OC(C)=O	79.6*	-0.7	9.1	1.8	-1.6	350.9	53.5*	Diaph ctr 10uM=17.7;Diaphorase 30uM=23.8
Cc1cc(C(=O)CN2C(=O)C(=O)N(Cc3ccccc3)C2=O)c(C)n1CC1COc2ccccc2O1 (stereo not drawn)	-16.7	-6.5	-6.8	17.3	12.7	183.6	x
COc1ccc(-c2cn3c(C)c(C(=O)N4CCCc5ccccc54)sc3n2)cc1	39.4	6.9	3.7	-2.8	-1.9	561.6	x
CCC1CCCCN1CCCNC(=O)c1cc2c(=O)oc3ccc(C)cc3c2s1 (stereo not drawn)	-6.1	3.5	9.3	0.0	3.2	388.7	x
O=C(CCSCCC(=O)NN=Cc1ccccc1)NN=Cc1ccccc1	71.7*	1.8	3.6	-3.7	6.4	x	55.5*	Diaph ctr 10uM=49.4;Diaphorase 30uM=45.2
O=C1S/C(=C\c2ccc(O)c([N+](=O)[O-])c2)C(=O)N1c1ccccc1Cl	0.5	-4.5	6.2	-9.1	9.0	350.1	x
COc1ccc(OC)c(/C=N/NC(=O)c2c(C)nc3ccc(C)cn23)c1	62.1*	-17.6	-1.6	3.0	-0.9	217.4	42.8
CC(C)=CCOc1c2ccoc2cc2oc(=O)ccc12	72.4*	-3.7	2.2	-3.9	-5.4	312.3	30.6
Cc1cccc(C(=O)Nc2nnc(S(=O)(=O)N3CCOCC3)s2)c1	68.1*	5.7	-2.5	12.7	4.1	399.6	61.2*	Diaph ctr 10uM=48.2;Diaphorase 30uM=41.0
CCC1(CC)Cc2ccccc2-c2nc(NN)[nH]c(=O)c21	76.3*	-3.5	4.8	-8.9	5.4	289.6	30.8
SMILES	PfG6PD inh	PKA-R1A activ	HKDC1 inh	PKA-R2B activ	ATG4B inhibitor	T cell HTS	PfG6PD confirm	others
O=C(CCC(=O)N1CCc2ccccc2C1)NCCc1ccc(Cl)cc1	-11.1	5.4	-3.0	-17.5	0.4	624.1	x
COc1ccc(NC(=O)CN2C(=O)C(C)Oc3ccccc32)cc1OC (stereo not drawn)	-6.1	-2.7	-7.7	3.6	-1.6	106.1	x
O=C(CCCCCn1c(=S)[nH]c2cc3c(cc2c1=O)OCO3)N1CCN(c2ccccc2)CC1	-18.5	-1.8	-0.9	5.8	7.0	327.9	x
O=C(N/N=C/c1ccncc1)c1sc2ccccc2c1Cl	0.5	-5.2	11.6	1.5	-5.5	351.3	x
CC(C)Sc1nnc(NC(=O)c2ccc3c(c2)OCO3)s1	99.9*	1.4	-0.9	3.8	0.8	248.2	65.6*	Diaph ctr 10uM=58.9*;Diaphorase 30uM=46.0
CN1C(CCl)Nc2cc(Cl)c(S(N)(=O)=O)cc2S1(=O)=O (stereo not drawn)	-7.5	-1.7	-1.5	-4.3	5.9	x	x
CCOc1ccccc1NS(=O)(=O)c1c(C)noc1C	63.2*	5.3	0.0	-19.2	-6.0	925.0	54.4*	Diaph ctr 10uM=45.4;Diaphorase 30uM=33.9
CCC1=NN(C(=O)c2ccc(Br)cc2)C(O)(c2ccccc2)C1 (stereo not drawn)	-33.5	2.5	-7.4	-3.3	1.9	154.1	x
Cc1ccc(C)c(CN2C(=O)COc3ccc(C(=O)c4ccccc4C(=O)O)cc32)c1	61.3*	-6.6	3.5	-0.1	-9.9	237.6	39.8
Cc1ccsc1/C=N/NC(=S)NCc1ccccc1	18.3	-1.7	-8.9	-11.4	1.2	338.9	x
COc1ccc(Cc2ccccc2C(=O)O)cc1	-17.4	4.2	-1.1	4.5	-0.3	x	x
O=C1/C(=C/Nc2ccc3c(c2)OCO3)CCc2ccccc21	88.0*	-8.8	34.6	-3.4	24.7	513.4	40.9
Cc1ccc(S(=O)(=O)CC(=O)N2CC(C)OC(C)C2)cc1 (stereo not drawn)	-7.9	2.9	-1.7	0.5	-9.3	189.9	x
CCOC(=O)c1sc(=S)n(C)c1NC(=O)c1ccccc1	64.1*	-1.3	-12.5	-3.0	-6.3	257.1	27.7
CC(Sc1nnc(C2CC2)n1C)C(=O)Nc1ccc(N2CCOCC2)cc1 (stereo not drawn)	11.3	-11.4	-6.7	-4.8	10.6	x	x
Cc1ccc(Cl)cc1NC(=O)c1cc2ccccc2cc1O	61.1*	1.6	-2.1	0.7	-3.6	477.4	3.9
CN1C(=O)N(CC(=O)Nc2sccc2C(N)=O)C(=O)C12CCCCC2	9.9	-1.6	-6.1	-3.3	-7.3	397.5	x
CC(C)(C)C1=Nn2c(nnc2-c2n[nH]c3c2CCC3)SC1	59.8*	6.7	8.0	-1.2	-7.9	532.3	12.4
CCSc1nc2c([nH]1)c(=O)n(C)c(=S)n2C	62.1*	2.7	-1.4	-4.0	-5.0	x	40.9
CCOC(=O)c1ccc[n+]([O-])c1	-8.7	5.5	-4.0	4.7	-5.2	x	x
